Data from paper PMC2943235 (Circulation research, 2010).
“Also recorded” adds a separate entry of the source.

Experiments:
THP-1 cells [1] = assay: Cholesterol efflux from THP-1 cells, with or without LXR agonist; type: cell-based, human
THP-1 cells [2] = type: cell-based, human; conditions: (efflux from live cells minus fixed cells)/efflux from live cells x100%; 80 μg/ml; 4 h; compared with apoA-I
VCAM-1 = type: cell-based, mouse; conditions: 0.75 mg/ml; TNF-α-activated SVEC4/VCAM-1 cells
How it was run: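 SVEC4/VCAM-1 mouse endothelial cells were washed, then given test peptide, apoA-I or HDL at 0.75 mg/ml final for 18 h. TNF-α was added in serum-free medium (10 ng/ml final) for 5 h, and luciferase activity was measured. Activity was expressed per mg cellular protein, relative to vehicle-treated cells, as means ± SEM.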

| Substance | Capacity to support (ABCA1-dependent) cholesterol efflux, in words (THP-1 cells [1]) | Specificity of cholesterol efflux, in words (THP-1 cells [2]) | Inhibition of VCAM-1 expression, in words (VCAM-1) |
| --- | --- | --- | --- |
| EKLKAKLEELKAKLEELL- P- EKAKAALEEAKAKAEELA | very low overall capacity to support cholesterol efflux |  |  |
| EKLKAKLEELKAKLEELL- P- EKLKAKLEELKAKLEELL [ELK-2A2K2E] | exceptional capacity to support cholesterol efflux, even exceeding that of apoA-I; also recorded: very active in ABCA1-dependent cholesterol efflux | exceptional specificity |  |
| EKLKALLEKLLAKLKELL P- EKLKALLEKLLAKLKELL [ELK-2A] |  |  | most active peptide |
| EWLKELLEKLLEKLKELL- P- EWLKELLEKLLEKLKELL [ELK-1W] | modest capacity for the ABC-dependent efflux | exceptional specificity |  |
